Measurements of several laboratories.
Protocols differ between the studies behind these lines.
BTK: Tyrosine-protein kinase BTK (BTK, Homo sapiens, UniProt Q06187)

SMILES	target	test	test system	conditions	quantity	value
Cc1ccc(C(=O)Nc2ccc(CN3CCN(C)CC3)c(C(F)(F)F)c2)cc1C#Cc1cnc2cccnn12	Mitogen-activated protein kinase kinase kinase 19 (MAP3K19, Homo sapiens, UniProt Q56UN5)	enzyme activity, inhibitor	–	23.5 nM	remaining activity	54%
Cc1ccc(C(=O)NCc2ccsc2)cc1C#Cc1cn(C(C)C)c2ncnc(N)c12	Mast/stem cell growth factor receptor Kit (KIT, Homo sapiens, UniProt P10721)	enzyme activity, inhibitor	–	1 µM	activity vs control	-1%
C=CC(=O)N1CCC[C@@H]1Cn1nc(-c2ccc(Oc3ccccc3)cc2F)c2c(N)ncnc21	BTK	enzyme activity, inhibitor	–	–	KI (inactivation)	1.8 nM
CC(C)C[C@H](NC(=O)[C@H](CC(C)C)NC(=O)CNC(=O)[C@H](C)NC(=O)[C@H](C)NC(=O)[C@H](CCCNC(=N)N)NC(=O)CNC(=O)CCCCNC(=O)CCCCNC(=O)CCCCNC(=O)[C@H](CCCCN)NC(=O)[C@H](Cc1ccc(O)cc1)NC(=O)CCc1c[nH]c2ccccc12)C(N)=O	Neuropeptides B/W receptor type 1 (NPBWR1, Homo sapiens, UniProt P48145)	cAMP, agonist, TR-FRET	–	–	Emax	94%
COc1cccc(OC)c1-c1cc(C(=O)N[C@@H](CC(C)C)C(=O)O)nn1-c1ccnc2cc(Cl)ccc12	Neurotensin receptor type 1 (NTSR1, Homo sapiens, UniProt P30989)	calcium signal, agonist	CHO	–	Emax	63%
COc1cc(Nc2cnc(C#N)c(O[C@H](C)CN(C)C)n2)ncc1-c1cnn(C)c1	Serine/threonine-protein kinase tousled-like 1 (TLK1, Homo sapiens, UniProt Q9UKI8)	enzyme activity, inhibitor, radiometric	–	1 µM	remaining activity	95%
COc1ccc(F)cc1C(=O)NCc1ccc(-c2nn([C@@H](C)C(F)(F)F)c(N)c2C(N)=O)cc1	BTK	binding, SPR	–	–	koff	7.9e-05 s⁻¹
Nc1ncnc2occ(-c3ccc(NC(=O)Nc4cc(C(F)(F)F)ccc4F)cc3)c12	Cyclin-dependent kinase 11A (CDK11A, Homo sapiens, UniProt Q9UQ88)	cell-free assay	–	20 µM	remaining signal	0.3%
CC(C)(C=C(C#N)C(=O)N1CCC[C@H]1Cn1nc(-c2ccc(Oc3ccccc3)cc2F)c2c(N)ncnc21)N1CCOCC1	BTK	enzyme activity, inhibitor	–	–	kinact/KI	400000 M⁻¹ s⁻¹
Cc1cc(NC(=O)c2cccc3cc(-c4cccc5[nH]nc(N)c45)ccc23)ccc1F	Mast/stem cell growth factor receptor Kit (KIT, Homo sapiens, UniProt P10721, D816H)	enzyme activity, inhibitor	–	0.1 µM	activity vs control	37%
